{"source": "paper PMC3505964", "about": "(Nucleic Acids Research, 2012)", "key": {"human DNA polymerase β [1]": {"molecular_target": "T1, human DNA polymerase β (Homo sapiens, UniProt P06746)", "experiment": "PAGE analysis of primer extension reactions, pol β", "type": "biochemical"}, "[2]": {"system": "avian myeloblastosis virus reverse transcriptase (AMV-RT)", "experiment": "PAGE analysis of primer extension reactions, AMV-RT", "type": "biochemical", "conditions": "single dNTPs"}, "[3]": {"system": "avian myeloblastosis virus reverse transcriptase (AMV-RT)", "experiment": "MALDI-TOF analysis of primer extension products, AMV-RT", "type": "biochemical", "conditions": "1 mM each dNTP, 20-mer products"}, "human DNA polymerase β [4]": {"molecular_target": "T1, human DNA polymerase β", "experiment": "MALDI-TOF analysis of primer extension products, pol β", "type": "biochemical", "conditions": "1 mM each dNTP, 19-mer and 20-mer products", "outline": "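Unlabelled 16-mer primer (10 pmol) annealed to a 25-mer template (20 pmol; 2′-O-methylguanosine or 8-nitro-2′-O-methylguanosine) at 70°C for 20 min, then room temperature for 15 min. Final pol β was 750 nM, with 1 mM each dNTP. Incubated 37°C for 60 min, stopped at 90°C for 5 min. Desalted on C18 tips (0.1 M TEAA pH 7.0), eluted in 3-HPA/ammonium citrate matrix. Products assigned by calculated m/z against a 20-mer standard mix.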"}, "[5]": {"conditions": "cited from earlier work"}, "[6]": {"experiment": "pKa determination from pH-dependent UV absorption", "type": "physicochemical", "conditions": "25 °C; for pKa (deprotonation at N1): free nucleoside"}, "[7]": {"conditions": "free nucleoside; cited from earlier work"}}}
{"molecule": "5′-TCANCATTGGGAGTCGACATAGCGC–3′ [8-nitroG template]", "values": [{"measurement": "dCTP incorporation, level relative to the control", "setting": "human DNA polymerase β [1]; single dCTP", "value": "< 20", "unit": "%"}, {"measurement": "increase of dTTP incorporation relative to control", "setting": "human DNA polymerase β [1]; single dTTP, from a low level", "value": "around 2 fold"}, {"measurement": "single dNTP most preferentially inserted", "setting": "[2]", "value": "dATP"}]}
{"molecule": "5′-TCANCATTGGGAGTCGACATAGCGC–3′ [control template]", "values": [{"measurement": "nucleotide incorporated opposite X in extended products", "setting": "[3]", "value": "predominantly dC"}, {"measurement": "nucleotide incorporated opposite X in extended products", "setting": "human DNA polymerase β [4]", "value": "only dC"}]}
{"molecule": "Nc1nc2c(nc([N+](=O)[O-])n2C2OC(CO)C(O)C2F)c(=O)[nH]1", "note": "(centres unmarked) [2′-fluoro, reference compound]", "values": [{"measurement": "half-life (depurination)", "setting": "[5]; pH 7.4", "value": 72, "unit": "days"}]}
{"molecule": "Nc1nc2c(nc([N+](=O)[O-])n2[C@@H]2O[C@H](CO)[C@@H](O)[C@H]2O)c(=O)[nH]1", "note": "[Compound 6a, 8-Nitroguanosine]", "values": [{"measurement": "pKa (deprotonation at N1)", "setting": "[6]", "value": 8.4}, {"measurement": "half-life (hydrolytic stability)", "setting": "[5]; pH 7 and 37°C, ref one published study", "value": 0.21, "unit": "days"}]}
{"molecule": "CO[C@@H]1[C@H](O)[C@@H](CO)O[C@H]1n1c([N+](=O)[O-])nc2c(=O)[nH]c(N)nc21", "note": "[Compound 6b, 8-Nitro-2′-O-methylguanosine]", "values": [{"measurement": "pKa (deprotonation at N1)", "setting": "[6]", "value": 8.3}]}
{"molecule": "Nc1nc2c(ncn2[C@@H]2O[C@H](CO)[C@@H](O)[C@H]2O)c(=O)[nH]1", "note": "[guanosine]", "values": [{"measurement": "pKa", "setting": "[7]", "value": 9.4}]}
{"molecule": "GCGTACG**CATGCG [ODN4]", "values": [{"measurement": "pKa of 8-nitro-2′-O-methylguanosine within the single-stranded oligonucleotide", "setting": "[6]; single-stranded ODN GCGTACG**CATGCG", "value": 9.1}]}
